Screening results as filed in PubChem BioAssay.
Only some compounds are listed: those with a hit (about 1.8% of all), similar ones and a draw of the others.
TRAIL sens C8 – sensitizes caspase-8 expressing cells to TRAIL; AID 624354; hit rate 1% among 360,000; inhibition (viability loss, TRAIL sensitization), % at 10 µM; NB7+C8 cells + TRAIL, ATPlite viability luminescence;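 active means compounds causing at least 50% loss of cell viability in the single-dose screen, relative to plate controls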
STAT3 act-1 – activators of IL-6 induced STAT3 signaling; U3A cells, IL-6 STAT3-luciferase reporter, luminescence; 100% = signal with IL-6 EC80 alone; activation (% of control), % at 5.6 µM; hit rate 0.91% among 190,000;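 active means activation above the screen-wide mean of compound activation plus 3 SD, cut at about 130% in these data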;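 further: 0% = background luminescence of wells with medium and substrate only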
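Material: human STAT1-deficient U3A cells with stable STAT3-luciferase reporter / Probe or stimulus: IL-6 stimulus at 33 ng/mL final / Schedule: 1 h compound pre-exposure, 6 h IL-6 stimulation, 37 °C / Technique: luminescence / Read-out basis: percent of IL-6-only median luminescence / Control set: IL-6-only high control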
STAT3 inh – inhibitors of IL-6 induced STAT3 signaling | U3A cells, IL-6 STAT3-luciferase reporter, luminescence; host cell line lacks STAT1 | inhibition, % at 5.5 µM | hit rate 0.89% among 190,000;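 active means inhibition above the mean inhibition across all screened compounds plus 3 SD, cut at about 44% in these data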;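 further: 0% = DMSO only wells and 100% = 100 µM nifuroxazide control wells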
STAT1 inh – reduces IFN-gamma driven STAT1 reporter signal. NIH 3T3 STAT1-luciferase reporter, luminescence. inhibition, % at 5.5 µM. hit rate 0.35% among 200,000;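 active means inhibition above a set limit, the mean inhibition across all tested compounds plus 3 SD, cut at about 34% in these data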;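 further: 0% = IFN-gamma with DMSO and 100% = IFN-gamma with 300 µM nifuroxazide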
PPC-1+TRAIL kill – kills PPC-1 cancer cells in the presence of TRAIL. PPC-1 cells + TRAIL, ATPLite viability luminescence. hit rate 0.41% among 220,000. cell killing (% activity), % at 4 µM or 5 µM;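 active means cell killing above 50% in the first pass at 4 µM, then a duplicate retest at 5 µM averaging 50% or more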;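 further: plate controls were cells with TRAIL plus DMSO for no effect and medium-only wells lacking cells for full effect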
STAT3 act-2 – STAT3 activation, confirmation assay; U3A STAT3-luciferase reporter, IL-6 potentiation, luminescence; U3A cells lack STAT1; 100 means same as IL-6 alone; potentiation (% of control), % at 5.7 µM; hit rate 64% among 1,200; shares compounds with STAT3 act-1; AID 1267;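 active means percent activation of the STAT3 luciferase reporter above a set limit taken from the earlier primary screen, cut at about 130% in these data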;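 further: 0% = background signal of medium plus substrate and 100% = median of IL-6 with DMSO wells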
NFkB act 2 – activates NF-kappaB, counter-screen to STAT3 activators | shares compounds with STAT3 act-1 | human cells, NF-kappaB reporter activation | activation (% of control), % at 5.7 µM | hit rate 11% among 1,200 | AID 1309; in the data active means activation above about 120%;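 further: reporter induced by TNF-alpha stimulation; 100% = median of stimulated DMSO wells and 0% = no signal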
STAT1 act STAT3c – counter-screen for STAT3 activators: STAT1 activation. shares compounds with STAT3 act-1. NIH 3T3 STAT1-luciferase reporter, IFN-gamma, luminescence. activation (% of control), % at 5.7 µM. AID 1318. hit rate 13% among 1,200;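 active means activation above the solvent-only control well mean plus 3 SD, set per screening run, cut at about 120% in these data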;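 further: 100% = IFN-gamma with DMSO median signal so 100% means no change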
* hit, by the source's call; i = inactive; . = not tested or not shown; + = active, no number.

SMILES	TRAIL sens C8	STAT3 act-1	STAT3 inh	STAT1 inh	PPC-1+TRAIL kill	STAT3 act-2	NFkB act 2	STAT1 act STAT3c
COC1=CC(=O)C=C(OC)C1=O	-19	.	.	.	.	.	.	.
CC(=O)n1cc(Nc2ccc([N+](=O)[O-])cc2)c2ccccc21	2	141*	-51	0	20	137*	95	100
CC(C)c1ccc(NC(=O)CN2C(=O)NC3(CCCCCCC3)C2=O)cc1	0	.	.	.	.	.	.	.
COc1ccc(CC(=O)Nc2c(C(=O)N3CCN(c4ccccc4OC)CC3)oc3ccccc23)cc1OC	-20	.	.	.	.	.	.	.
CN(C)C(=O)CCc1ccc2c3c([nH]c2c1)[C@]1(C)[C@@H](C(=O)N2CCOCC2)C[C@H](CC(=O)NCc2cccc(C(F)(F)F)c2)C(=O)N1CC3	14	.	.	.	.	.	.	.
O=C(NC1CCCCC1)C(c1ccc(-c2ccccc2)cc1)n1c(=O)c(-c2ccco2)nc2ccccc21 (stereo not given)	-2	.	.	.	.	.	.	.
O=C1NC(=O)C(Nc2cccc3ccccc23)S1 (stereo not given)	-4	141*	-46	6	13	129	103	94
O=C(NCc1ccccc1C(F)(F)F)c1cccc2c1C(=O)c1ccc(N3CCC(N4CCCCC4)CC3)cc1S2(=O)=O	42	.	.	.	.	.	.	.
O=C(N/N=C/c1cccs1)C(=O)Nc1cccc(Cl)c1	-17	85	19	-11	7	.	.	.
COc1ccc(/C=N/Nc2cc(C)nc(-n3nc(C)cc3C)n2)cc1	48	103	-9	-8	7	.	.	.
COc1ccc2nc(N=Nc3c(O)ccc4ccccc34)sc2c1	.	137*	-43	11	26	133	103	90
Cn1nc(-c2ccc(Cl)cc2)c2cc(C(=O)N3CCN(C(=O)c4ccco4)CC3)sc21	11	150*	-56	12	34	129	99	89
Cc1cc(O)c(NC(=O)c2ccc(Br)o2)cc1C	2	161*	-71	12	19	151*	115	95
COc1ccc(C(=O)O)cc1NC(=S)NC(=O)/C=C/c1ccc(C(C)C)cc1	-23	.	.	.	.	.	.	.
COc1ccc(C)cc1N(C(=O)COc1ccccc1)c1nc2ccccc2s1	9	137*	-43	10	2	145*	101	101
CCOc1cc(N2CCOCC2)c(OCC)cc1NC(=O)COc1ncnc2ccccc12	0	151*	-50	-6	11	154*	107	104
CCOC(=O)c1ccc(NC2=CC(=O)C(=O)c3ccccc32)cc1	94*	144*	-46	0	-3	128	107	102
COc1ccc(-c2noc(CCC(=O)Nc3cccnc3)n2)cc1	9	.	.	.	.	.	.	.
Cc1cc(C)c2c(N)c(-c3nc4ccccc4[nH]3)sc2n1	-2	171*	-76	-16	-1	182*	117	111
Nc1cccc(-c2c[nH]c3ncc(-c4cccnc4)cc23)c1	3	.	.	.	.	.	.	.
CCOc1ccc(C=Nc2cccc3ncccc23)cc1	2	149*	-59	6	29	148*	102	119
O=C(CSc1nc(C2CC2)nc2ccccc12)N1c2ccccc2Sc2ccc(C(F)(F)F)cc21	4	145*	-48	3	26	123	110	98
CCOC(=O)c1c(C)[nH]c(C(=O)OCC(=O)Nc2cc(Cl)ccc2OC)c1C	-15	148*	-55	3	19	123	104	96
CC(C)CNC(=O)c1nn(Cc2ccccc2)c(=O)c2ccccc12	-9	.	.	.	.	.	.	.
NS(=O)(=O)c1ccc(NC(=S)NCc2ccco2)cc1	-2	136*	-38	4	20	123	98	98
SMILES	TRAIL sens C8	STAT3 act-1	STAT3 inh	STAT1 inh	PPC-1+TRAIL kill	STAT3 act-2	NFkB act 2	STAT1 act STAT3c
Nc1ccc(Cc2nc3cc4ccccc4cc3[nH]2)cc1	.	136*	-39	-13	-10	143*	113	130*
CCC(NC(=O)C1C2C=CC(C2)C1C(=O)O)c1ccc(C)cc1 (stereo not given)	-1	.	.	.	.	.	.	.
CCCCCCCNC(=O)C1(CC2CC(c3ccc(Cl)cc3)=NO2)CCN(C(=O)Cc2ccc(F)cc2)CC1 (stereo not given)	22	.	.	.	.	.	.	.
CCOc1ccccc1C(=O)Nn1c(C2CCC2)nc2ccccc2c1=O	16	162*	-70	-3	4	158*	98	99
Cc1cccc2sc(NC(=O)CSc3nc4ccccc4o3)nc12	-8	136*	-44	9	24	115	102	94
O=C(COc1ccccc1CNCc1ccccc1)Nc1ccccc1	8	143*	-51	-6	6	123	111	105
O=C(Nc1ccncc1)C1CCN(S(=O)(=O)c2cccs2)CC1	-8	98	5	10	2	.	.	.
COc1ccccc1NC(=O)C1=C(C)NC(=O)NC1c1ccccc1[N+](=O)[O-] (stereo not given)	-21	144*	-44	12	-12	138*	104	99
C/C(=N\Nc1nc2c(s1)CCCC2)c1ccc(Cl)cc1	-4	158*	-67	0	13	104	122*	114
Cc1ccc(-c2[nH]c3ccccc3c2C(C[N+](=O)[O-])c2ccco2)cc1 (stereo not given)	11	152*	-56	19	9	134*	97	78
CC1CCCCc2nc3c(c(=O)n21)CCCC3 (stereo not given)	-6	.	.	.	.	.	.	.
COC(=O)c1cccc(S(=O)(=O)N2CCCC2)c1	-4	102	2	10	8	.	.	.
COc1ccc(OC)c(-c2nnc(NC(=O)C(C)Sc3nncn3C)s2)c1 (stereo not given)	-10	140*	-44	-1	15	119	105	101
Cc1ccc2cccc(NC(=S)NC(=O)c3ccccc3)c2n1	8	169*	-68	12	9	170*	111	95
Cc1ccc(O)c(-c2cc(-c3ccccc3F)[nH]n2)c1	11	160*	-65	-10	22	148*	117	111
Cc1nc(NC(=O)c2ccc3c(c2)OCO3)ccc1Br	9	94	14	-62	28	.	.	.
COc1ccc(C2CC3(CC(C)(C)NC(=S)N3)Oc3cc(O)cc(C)c32)cc1OC (stereo not given)	-6	+	i	-4	18	693*	118	121*
Cc1cc(C)n(-c2nc(-c3ccccc3)cs2)n1	-6	137*	-44	-14	-1	120	121*	122*
C[C@H](NC(=O)Cc1ccccc1)C(=O)N1CCC2(CC1)NCCc1[nH]cnc12	-7	.	.	.	.	.	.	.
COc1ccc(NC(=S)Nc2ccc(S(N)(=O)=O)cc2)c(OC)c1	-7	136*	-38	-3	8	128	97	94
CCOC(=O)C1=C(C)NC(C)=C(C(=O)OCC)C1c1cc2ccc(C)cc2[nH]c1=O	-15	143*	-46	8	7	129	92	99
